In the library only some 2.3% were active in any assay of this set; here they are far more common.
ADAM17 inh: inhibitors of human ADAM17. P78536. recombinant ADAM17, EDANS/DABCYL FRET peptide cleavage. inhibition, % at 6.95 µM. actives 0.83% (n = 370,000). AID 720648;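 active means inhibition above the mean of compounds lying between control limits plus 3 SD, set per campaign, cut at about 8.5% in these data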;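 further: 0% = DMSO-only wells as the low control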
PLCg1 inh: blocks human PLC-gamma1 enzyme activity. P19174. purified PLC-gamma1, fluorogenic substrate, fluorescence. inhibition, % at 12.2 µM. actives 0.84% (n = 370,000). AID 720700
PLCb3 inh: blocks human PLC-beta3 enzyme activity | actives 0.18% (n = 370,000) | Purified PLC-beta3, fluorogenic substrate, fluorescence | inhibition, % at 12.2 µM | Q01970; in the data active means inhibition above about 11%;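 further: 0% = median of compound wells on plate and 100% = full blocker control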
TbMetRS inhib: Trypanosoma brucei MetRS inhibition. purified T. brucei MetRS, ATP depletion, Kinase-Glo luminescence. inhibition, % at 11.9 µM. actives 0.4% (n = 360,000). AID 624268;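 active means inhibition above a per-plate cutoff of the control wells' mean inhibition plus 3 SD, cut at about 5.5% in these data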;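 further: 0% = DMSO wells median and 100% = median of wells with control inhibitor compound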
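assay system = parasite MetRS enzyme | timing = 15 min preincubation, 2 h reaction, all 25 °C | evaluation = percent inhibition relative to median high and low control wells | medium = HEPES buffer containing pyrophosphatase, BSA, spermine, DTT | compound = single dose, 11.9 µM final nominal, 0.9% final DMSO | detection = Kinase-Glo luminescence, ATP depletion format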
ADAM10 inh: inhibits human ADAM10 | O14672 | recombinant ADAM10, EDANS/DABCYL FRET peptide cleavage, 3 h | inhibition, % at 7 µM | actives 0.62% (n = 370,000) | AID 720582;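 active means inhibition above a per-campaign cutoff equal to the mean of compounds falling between control-based bounds plus 3 SD, cut at about 20% in these data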;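 further: 0% = DMSO wells while the 100% control is not disclosed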
Target sequence (O14672 214-748 limits assumed): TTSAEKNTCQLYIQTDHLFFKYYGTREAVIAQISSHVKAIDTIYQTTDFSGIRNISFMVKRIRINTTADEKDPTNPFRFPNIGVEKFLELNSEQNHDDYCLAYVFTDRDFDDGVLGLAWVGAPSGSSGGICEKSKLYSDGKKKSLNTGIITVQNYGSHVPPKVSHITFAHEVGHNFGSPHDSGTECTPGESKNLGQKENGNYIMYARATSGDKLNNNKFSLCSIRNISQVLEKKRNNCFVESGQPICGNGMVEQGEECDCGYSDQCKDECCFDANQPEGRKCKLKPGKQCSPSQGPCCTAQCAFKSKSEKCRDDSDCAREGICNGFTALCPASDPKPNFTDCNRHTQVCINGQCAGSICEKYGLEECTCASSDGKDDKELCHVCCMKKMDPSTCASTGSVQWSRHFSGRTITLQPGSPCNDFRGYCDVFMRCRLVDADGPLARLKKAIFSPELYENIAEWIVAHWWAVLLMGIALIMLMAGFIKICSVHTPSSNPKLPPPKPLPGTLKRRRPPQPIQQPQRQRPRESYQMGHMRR
PLCgamma1 ctr: counter-screen for PLC-beta3 inhibitors: inhibitors of human PLC-gamma1. AID 743258. shares compounds with PLCg1 inh. purified PLC-gamma1, fluorogenic substrate, fluorescence. inhibition, % at 12.3 µM. actives 3.1% (n = 3,300)
PLCb3 confirm: confirmation of human PLC-beta3 inhibitors. shares compounds with PLCg1 inh. purified PLC-beta3, fluorogenic substrate fluorescence. inhibition, % at 12.3 µM. actives 1% (n = 3,300). AID 743261; in the data active means inhibition above about 11%
Numbers without * were called inactive; . = no result shown. Unless noted, no stated cut-off is given here; in the data, active means inhibition above about 9.5%; inactive means the rest.

SMILES	ADAM17 inh	PLCg1 inh	PLCb3 inh	TbMetRS inhib	ADAM10 inh	PLCgamma1 ctr	PLCb3 confirm
O=C(NC(c1ccc(Cl)cc1)c1ccsc1)C1CCN(Cc2ccc(Oc3ccccc3)cc2)CC1 (stereo unspecified)	3.1	-0.5	0.8	-0.1	5.0	.	.
COc1ccc(CNC(=O)COC(=O)CCn2c(C)csc2=O)cc1OC	0.3	-2.7	0.0	-0.5	1.6	.	.
Cc1ccc(S(=O)(=O)N2CC3(O)CN(C(=O)OC(C)C)N(C(=O)OC(C)C)CC3(OC(=O)Nc3c(C)noc3C)C2)cc1 (stereo unspecified)	-2.3	-2.6	0.4	-0.3	-3.6	.	.
COc1ccc(OC)c(S(=O)(=O)N2CCCC(N3CCN(c4ccccc4)CC3)C2)c1 (stereo unspecified)	-0.8	10.8*	3.0	-0.2	11.2	-1.1	1.4
CCCn1c(N)c(Sc2ccccc2[N+](=O)[O-])c(=O)n(CCC)c1=O	-2.3	0.7	-3.7	0.0	7.0	.	.
O=c1[nH]c(=S)[nH]c2c1C(c1ccc(Cl)c(Cl)c1)OC(CCc1ccccc1)C2 (stereo unspecified)	-1.8	0.3	3.4	-0.7	-0.2	.	.
CCNC(=O)OCc1cn(-c2ccccc2)nn1	0.1	2.3	2.8	-0.8	3.9	.	.
C/C(=N\Nc1ccc(F)cc1F)c1ccccc1O	-3.6	11.6*	1.6	-0.5	8.4	-5.8	-5.1
CCOC(=O)c1cc(=O)c2c([N+](=O)[O-])ccc(OC)c2o1	5.7	9.6*	4.8	0.3	5.3	-5.3	-3.1
Cc1nnc(SCC(=O)Nc2cccc(S(N)(=O)=O)c2)n1-c1ccccc1	-7.6	7.0	-8.7	-0.1	-7.5	.	.
O=C(Nc1ccc(F)c(Cl)c1)C1Cc2c(-c3ccc4c(c3)OCO4)ccnc2O1 (stereo unspecified)	2.9	8.8	3.4	0.4	3.3	.	.
COc1cccc(CC(=O)N2CCN(S(=O)(=O)c3ccc(Br)cc3)CC2)c1	4.6	12.1*	5.2	-0.7	7.6	-7.6	-5.4
CCOc1c(Cl)cc(CNCC(C)C)cc1OC	-4.9	-2.2	0.8	-0.6	4.2	.	.
COc1ccccc1/C=C/C(=O)OCC(=O)Nc1c(C)nn(-c2ccccc2)c1C	-63.7	-56.9	-71.1	-0.4	-174.9	.	.
CCOc1ncccc1C(=O)OCCCC(=O)c1ccc(Br)cc1	2.7	3.6	-10.9	-0.4	-11.8	.	.
COCCCNc1nc2c(c(=O)n(Cc3ccc(OC)cc3)c(=O)n2C)n1C	3.5	10.0*	2.7	-0.4	7.0	-2.0	-10.1
O=S(=O)(Nc1ncccn1)c1ccc(NC(=S)Nc2ccc(Cl)cc2)cc1	-2.0	1.8	-3.2	-0.3	5.3	.	.
O=C(NCCc1ccccc1)C1CCN(S(=O)(=O)c2cccc3nonc23)CC1	0.8	10.8*	-39.2	-0.7	4.0	-6.4	-3.1
CCOC(=O)c1c(C)[nH]c(C(=O)CN2C(=O)NC3(CCCC3)C2=O)c1C	0.1	13.2*	7.9	-1.2	14.9	-2.3	2.0
c1ccc2c(c1)OC(CCCN1CCCCC1)c1ccccc1S2 (stereo unspecified)	4.0	10.5*	4.2	-0.4	5.2	-4.5	0.9
COCCCNC(=O)C[C@H]1C[C@@]2(C(=O)OC)C(=C[C@H](C(C)C)O[C@@H]2C2CC2)N(Cc2cccc3ccccc23)C1=O	-1.4	0.8	-0.9	.	-1.0	.	.
CCOC(=O)c1sc(-c2ccccc2)cc1NC(=O)CSc1nnnn1C	6.1	13.2*	3.2	0.1	11.1	-6.0	-2.9
CC(=O)NC12CC3CC(C1)CC(C(=O)N(C)CC(=O)Nc1ccccc1Cl)(C3)C2	0.8	3.7	0.2	-0.5	-0.3	.	.
Cc1cc(C)cc(NC(=O)C2(c3cccs3)CCOCC2)c1	-0.1	9.8*	3.5	-0.3	1.2	-8.3	-11.8
CCOC(=O)C(CC(=O)Nc1nc(C(C)=O)c(C)s1)C(C)c1ccccc1 (stereo unspecified)	-1.6	2.9	-4.0	-0.7	6.1	.	.
SMILES	ADAM17 inh	PLCg1 inh	PLCb3 inh	TbMetRS inhib	ADAM10 inh	PLCgamma1 ctr	PLCb3 confirm
O=C(O)c1cccc(-n2cccc2/C=C2/NC(=O)N(c3ccc(Cl)cc3)C2=O)c1	0.3	22.5*	-10.0	-0.1	6.8	-7.5	-22.7
CCN(C(=O)CSc1nnc(NCc2ccccc2)s1)C1CCS(=O)(=O)C1 (stereo unspecified)	6.8	11.5*	6.2	1.6	8.2	-1.2	4.4
COc1cc2cc(-c3ccc(O)cc3O)nc(C)c2cc1OC	-4.2	13.4*	-6.0	-0.5	10.3	-3.6	-0.2
CCNC(=O)C1CCCN(C(=O)c2ccc3ccccc3c2)CC1 (stereo unspecified)	-6.0	-1.5	4.2	-0.4	-11.2	.	.
CCCN(C(=O)CCNC(=O)Cn1cnc2ccccc2c1=O)c1cccc(C)c1	-2.6	11.3*	-2.7	-0.6	-8.4	-3.6	-3.5
C=C(CCO)C1=CCN(S(=O)C(C)(C)C)[C@@H]1CCO (stereo partly specified)	-2.4	-3.4	-1.4	-0.6	-18.5	.	.
Nc1nnc(CC(=O)N/N=C/c2ccc(-c3cccc(C(=O)O)c3)o2)s1	-8.4	-30.0	-48.7	0.2	-25.6	.	.
Cc1cc(N)n(-c2ccc([N+](=O)[O-])cc2)n1	5.2	11.7*	1.1	-1.1	9.5	8.2	5.4
O=C(Nc1ccccc1C(F)(F)F)O[C@@H]1CC[C@@]23CCCN2C(=O)CCC[C@H]3C1	-3.6	2.4	0.8	.	-2.8	.	.
C=CCNc1nc(Cl)nc(Nc2ccccc2)n1	3.5	10.8*	-2.6	0.2	8.3	3.4	4.7
CCOC(=O)N/N=C/c1cn(CCCOc2ccc(C)cc2)c2ccccc12	5.8	2.0	0.0	-1.5	-0.2	.	.
Cc1ccc(N(CC(=O)NC2CCC(C)CC2)S(=O)(=O)c2cccnc2)cc1 (stereo unspecified)	4.2	7.5	12.5*	0.5	5.7	-7.6	-4.0
CN1CCN(NC(=O)/C=C/c2cccc([N+](=O)[O-])c2)CC1	-0.7	11.8*	1.9	-0.5	-8.5	-9.8	-3.3
O=C(Nc1nccs1)C1CC(=O)N(CCc2ccc(F)cc2)C1 (stereo unspecified)	-0.2	0.6	-2.7	-0.6	1.9	.	.
COc1ccc(S(=O)(=O)N2CCc3ccccc32)cc1C(=O)N1CCOCC1	-1.4	4.5	-6.5	0.2	-11.4	.	.
Cc1ccc(O)c(-c2cc(-c3ccc(F)cc3)no2)c1	-1.0	-58.6	-75.4	0.4	2.3	.	.
COC1CCN(C(=O)c2cc(COc3ccc(-n4cncn4)cc3)on2)CC1	0.7	0.0	-4.1	0.1	-1.1	.	.
C=CC[C@@H](CC(=O)NCCO)C(=O)N[C@H](COC(=O)[C@@H](CC=C)Cc1ccc(F)cc1)Cc1c[nH]c2ccccc12	1.7	1.3	0.4	-0.4	-12.9	.	.

Source: PubChem (The Scripps Research Institute Molecular Screening Center)
